# Measured values reported in ChEMBL document CHEMBL1133587, “Synthesis, biological activity, and molecular modeling of ribose-modified deoxyadenosine bisphosphate analogues as P2Y(1) receptor ligands” (J Med Chem, 2000).
# Activity calls are given as the source filed them. The calls are words filed in the database; no cut-off is given here.
# Legend:
# Type in all cases: functional
# P2Y purinoceptor 1 [1] = target: T1, P2Y purinoceptor 1 (Meleagris gallopavo, UniProt P49652); test: Inhibition of 30 nM 2-MeSADP stimulation of 2PY1-mediated phospholipase C (PLC) activity in Turkey erythrocyte ghosts; small decrease
# T1 sequence (P49652 whole entry): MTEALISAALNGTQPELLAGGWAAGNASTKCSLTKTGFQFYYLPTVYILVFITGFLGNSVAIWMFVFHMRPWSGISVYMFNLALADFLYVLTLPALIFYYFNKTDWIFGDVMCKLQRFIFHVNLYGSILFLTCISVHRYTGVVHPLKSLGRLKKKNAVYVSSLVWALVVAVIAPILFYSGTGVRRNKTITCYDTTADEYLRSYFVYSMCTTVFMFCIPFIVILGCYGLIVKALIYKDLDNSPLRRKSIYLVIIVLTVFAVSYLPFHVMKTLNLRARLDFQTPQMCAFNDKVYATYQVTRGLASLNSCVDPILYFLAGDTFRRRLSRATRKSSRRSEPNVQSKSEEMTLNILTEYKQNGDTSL
# Procedure, shortened: (§1)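 [3H]inositol-labelled turkey erythrocyte ghosts incubated 5 min at 30 °C, pH 7.0, with 1 µM GTPγS. Graded analogue was combined with 30 nM 2-MeSADP. Total [3H]inositol phosphates separated by anion-exchange chromatography. IC50 is 50% inhibition of the 2-MeSADP response. Maximal inhibition is 100 minus residual stimulation at the highest concentration. At least three membrane preparations, duplicate or triplicate assays.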
# [2] = target: P2Y purinoceptor 1 (Meleagris gallopavo) (UniProt P49652); test: (§2) In vitro stimulation of 2PY1 purinoceptor mediated phospholipase C (PLC) activity in Turkey Erythrocyte Ghosts
# Sequence of P2Y purinoceptor 1 (Meleagris gallopavo) (P49652 whole entry): as above
# Procedure, shortened: (§3)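 Turkey erythrocytes labelled 18-24 h at 37 °C with 2-[3H]myo-inositol in inositol-free DMEM. Ghosts prepared by hypotonic lysis (about 175 µg protein). Incubated 5 min at 30 °C in Hepes pH 7.0 buffer with 1 µM GTPγS and graded nucleotide. Total [3H]inositol phosphates measured by anion-exchange chromatography. EC50 from four-parameter logistic fit. Efficacy given relative to maximal 2-MeSADP. At least three experiments, duplicate or triplicate.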
# [3] = target: P2Y purinoceptor 1 (Meleagris gallopavo) (UniProt P49652); test: Inhibition of 30 nM 2-MeSADP stimulation of 2PY1-mediated phospholipase C (PLC) activity in Turkey erythrocyte ghosts; NE=not effective
# Procedure, shortened: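 Turkey erythrocytes were labelled with 2-[3H]myo-inositol in inositol-free DMEM for 18-24 h at 37 °C, then lysed hypotonically to make ghosts. Ghosts (about 175 µg protein) were incubated 5 min at 30 °C in KCl/Hepes medium at pH 7.0 with 1 µM GTPγS, 30 nM 2-MeSADP and the test nucleotide. Total [3H]inositol phosphates were measured by anion exchange. IC50 came from logistic fits, with at least three experiments.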
# [4] = target: P2Y purinoceptor 1 (Meleagris gallopavo) (UniProt P49652); test: (§4) Inhibition of 30 nM 2-MeSADP stimulation of 2PY1-mediated phospholipase C (PLC) activity in Turkey erythrocyte ghosts; procedure, shortened: as §1
# P2Y purinoceptor 1 [5] = target: T1, P2Y purinoceptor 1; test: as §4
# Procedure, shortened: as §1, with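 “chromatography.” for “chromatography. IC50 is 50% inhibition of the 2-MeSADP response.”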
# P2Y purinoceptor 1 [6] = target: T1, P2Y purinoceptor 1; test: as §2; procedure, shortened: as §3
SMILES,IC50 (P2Y purinoceptor 1 [1]),Max increase [2],Max inhibition [3],Max inhibition [4],IC50 (P2Y purinoceptor 1 [5]),EC50 (P2Y purinoceptor 1 [6])
Nc1ncnc2c1ncn2C1CN(CCP(=O)(O)O)CC(COP(=O)(O)OP(=O)(O)OP(=O)(O)O)O1 (stereo not given),Partially active,–,–,–,–,–
Nc1ncnc2c1ncn2C1CN(CCP(=O)(O)O)CC(COP(=O)(O)OP(=O)(O)O)O1 (stereo not given),–,11%,inactive,–,–,–
CNc1nc(N)nc2c1ncn2[C@H]1C[C@H](OP(=O)(O)O)[C@@H](COP(=O)(O)O)O1,–,4%,–,96%,–,–
CNc1ncnc2c1ncn2[C@@H]1C[C@H](COP(=O)(O)O)[C@H](OP(=O)(O)O)C1,–,–,–,100%,148 nM,–
CNc1nc(Cl)nc2c1ncn2[C@H]1C[C@@H](OP(=O)(O)O)[C@]2(COP(=O)(O)O)C[C@H]12,–,–,–,100%,51.6 nM,–
Nc1ncnc2c1ncn2C1CC(OP(=O)(O)O)C2(COP(=O)(O)O)CC12 (stereo not given),–,92%,inactive,–,–,155 nM
CNc1nc(N)nc2c1ncn2[C@@H]1C[C@H](COP(=O)(O)O)[C@H](OP(=O)(O)O)C1,–,26%,–,74%,5420 nM,6510 nM
Nc1ncnc2c1ncn2[C@@H]1C[C@H](COP(=O)(O)O)[C@H](OP(=O)(O)O)C1,–,27%,–,73%,2530 nM,7210 nM
CNc1nc(Cl)nc2c1ncn2[C@H]1C[C@H](OP(=O)(O)O)[C@@H](COP(=O)(O)O)O1,–,–,–,95%,–,–
CNc1nc(Cl)nc2c1ncn2C1COC(COP(=O)(O)O)C(OP(=O)(O)O)C1 (stereo not given),–,–,–,100%,566 nM,–
Nc1ncnc2c1ncn2C1CN(CCP(=O)(O)O)CC(COP(=O)(O)O)O1 (stereo not given),Partially active,–,–,37%,–,–
CNc1ncnc2c1ncn2C1COC(COP(=O)(O)O)C(OP(=O)(O)O)C1 (stereo not given),–,–,–,100%,1640 nM,–
CNc1nc(SC)nc2c1ncn2[C@H]1C[C@H](OP(=O)(O)O)[C@@H](COP(=O)(O)O)O1,–,6%,–,94%,–,–
Nc1ncnc2c1ncn2[C@@H]1CO[C@H](COP(=O)(O)O)[C@@H](OP(=O)(O)O)C1,–,100%,inactive,–,–,–
CNc1ncnc2c1ncn2C1CC(OP(=O)(O)O)C2(COP(=O)(O)O)CC12 (stereo not given),–,–,–,100%,157 nM,–
CNc1ncnc2c1ncn2C1COC(COP(=O)(O)OP(=O)(O)OP(=O)(O)O)C(O)C1 (stereo not given),–,18%,–,82%,2370 nM,9350 nM
C[C@H]1O[C@@H](n2cnc3c(N)ncnc32)[C@H](OP(=O)(O)O)[C@@H]1OP(=O)(O)O,Partially active,–,–,47%,–,–
Nc1ncnc2c1ncn2C12CC(OP(=O)(O)O)C(COP(=O)(O)O)C1C2 (stereo not given),–,50%,–,42%,40000 nM,18900 nM
CNc1nc(Cl)nc2c1ncn2[C@@H]1C[C@H](OP(=O)(O)O)C1COP(=O)(O)O (stereo not given in full),–,–,–,100%,805 nM,–
